Consider ten compounds from ChEMBL document CHEMBL1671797, “Lipophilic derivatives of leu-enkephalinamide: in vitro permeability, stability and in vivo nasal delivery” (Bioorg Med Chem, 2011).

Non-standard residues stand in square brackets, D forms with d. Residues, ends and D or L forms follow the SMILES beside them. Gly(decyl) = CCCCCCCCCC[C@H](N)C(=O)O; Aoc(2) = CCCCCC[C@H](N)C(=O)O

Data set [1] is described as follows: Stability of the compound in human Caco2 cell homogenate assessed as half life by LC-MS/MS analysis. It counts as ADME, Colon. As to conditions: Caco-2 cell homogenate. The method, boiled down: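 Confluent Caco-2 cells (21–28 days) rinsed, sonicated, spun 2000 rpm 5 min; supernatant adjusted to 0.5 mg/mL protein. Homogenate mixed 1:1 with 200 µM compound in HBSS/HEPES. Sampled at 5–120 min, quenched with TFA-acidified water (pH 1–2). Endomorphin-1 run as enzyme-activity control. t1/2 by one-phase decay fit; 4 wells, ≥3 independent experiments.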

Data set [2] can be described thus: Drug level in Sprague-Dawley rat blood at 1 mg/kg, intranasal after 10 mins by LC-MS/MS analysis. It counts as ADME, organism-based. Set-up: dose 1 mg/kg. As to conditions: whole blood, inhaled or intranasal. The method, boiled down: (§1)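 Male Sprague–Dawley rats (450–530 g, n = 4; 2 PBS controls) under xylazine/tiletamine–zolazepam anaesthesia. Dose given as 50 µL suspension in PBS pH 7.4 through a tube inserted 15 mm into the nasal cavity. CO2 euthanasia at 10 min. Tissues and blood homogenised or diluted in cold PBS, sonicated, acetonitrile-precipitated. Quantified against standards made in brain-homogenate matrix.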

Data set [3] in a line: Apparent permeability across human Caco2 cells by LC-MS/MS analysis. It counts as ADME, cell-based. The following applies: Caco-2. A digest of the protocol:
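Caco-2 cells (passage 25–35, DMEM with 10% FBS, 1% NEAA) grown 21–28 days on 0.4 µm polycarbonate Transwell inserts; TEER 2.5–5 kΩ/cm2 before use. Rinsed with EDTA/DPBS then HBSS/25 mM HEPES pH 7.4, equilibrated 30 min at 37 °C. 200 µM apical dose; basolateral sampling at 30, 90, 120, 150 min. Papp from steady-state flux; 4 wells/experiment, ≥3 experiments; 14C mannitol control.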

Data set [4] can be described thus: Drug level in Sprague-Dawley rat olfactory bulb at 1 mg/kg, intranasal after 10 mins by LC-MS/MS analysis. It counts as ADME, organism-based. Details: dose 1 mg/kg. As to conditions: inhaled or intranasal, read-out: Drug uptake. The method, boiled down: as §1
In data set [5] the test system is Plasma. The experiment in a line: Stability of the compound in human plasma assessed as degradation by HPLC analysis. It counts as ADME, cell-free. A digest of the protocol:
(§2)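 Compound at 1 mg/mL in PBS mixed 1:1 with human plasma from healthy volunteers at 37 °C. Aliquots taken at set times, put on ice, proteins precipitated with acetonitrile, spun 10,000 rpm 10 min. Supernatant run on C18 RP-HPLC (water/acetonitrile/TFA gradient), detection at 214 nm. Percent of initial peptide remaining plotted against time.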

Data set [6] is described as follows: Drug level in Sprague-Dawley rat brain at 1 mg/kg, intranasal after 10 mins by LC-MS/MS analysis. It is filed as ADME, organism-based. Details: dose 1 mg/kg. The following applies: inhaled or intranasal, read-out: Drug uptake. A digest of the protocol: as §1
Data set [7] can be described thus: Stability of the compound in human plasma assessed as half life by HPLC analysis. It counts as ADME, cell-free. A digest of the protocol: as §2
Data set [8] relates to Plasma. The experiment in a line: Stability of the compound in human plasma by HPLC analysis. It is filed as ADME, cell-free. The method, boiled down: as §2

With `CCCCCCCCCC[C@H](NC(C)=O)C(=O)N[C@@H](Cc1ccc(O)cc1)C(=O)NCC(=O)NCC(=O)N[C@@H](Cc1ccccc1)C(=O)N[C@@H](CC(C)C)C(N)=O` (Ac-[Gly(decyl)]YGGFL-NH2), the half-life (usually the time needed for the level to fall by half in the phase considered) in data set [1] amounted to 27 min.
`CCCCCC[C@H](N)C(=O)N[C@@H](Cc1ccc(O)cc1)C(=O)NCC(=O)NCC(=O)N[C@@H](Cc1ccccc1)C(=O)N[C@@H](CC(C)C)C(N)=O`: the concentration at 10 min in data set [2] was 6.53 nM; in data set [4], 59 nM; in data set [6], 13.5 nM. For the same compound, the results for the half-life in data set [1] and in data set [7] were 31.7 min and 8.9 min, respectively. The Papp (in general, the rate of passage across a membrane or cell layer, normalised by area and donor concentration) in data set [3] is 2.51 ×10⁻⁶ cm/s. Moreover, the Stability result in the data set with Plasma [5] is recorded as “Unstable”.
Regarding `CCCCCC[C@@H](N)C(=O)N[C@@H](Cc1ccc(O)cc1)C(=O)NCC(=O)NCC(=O)N[C@@H](Cc1ccccc1)C(=O)N[C@@H](CC(C)C)C(N)=O`, in the data set on Plasma [8], the Stability entry is given as “Stable”.
As for `CCCCCCCCCC[C@H](NC(=O)[C@H](CC(C)C)NC(=O)[C@H](Cc1ccccc1)NC(=O)CNC(=O)CNC(=O)[C@H](Cc1ccc(O)cc1)NC(C)=O)C(N)=O` (Ac-YGGFL[Gly(decyl)]-NH2), the half-life in data set [1] is 18.4 min.
Take `CCCCCCCCCC[C@H](N)C(=O)N[C@@H](Cc1ccc(O)cc1)C(=O)NCC(=O)NCC(=O)N[C@@H](Cc1ccccc1)C(=O)N[C@@H](CC(C)C)C(N)=O` (H-[Gly(decyl)]YGGFL-NH2): the half-life in data set [1] is 14.7 min. The Papp in data set [3] was determined as 2.43 ×10⁻⁶ cm/s.
Regarding `CCCCCCCCCC[C@H](NC(=O)[C@H](CC(C)C)NC(=O)[C@H](Cc1ccccc1)NC(=O)CNC(=O)CNC(=O)[C@@H](N)Cc1ccc(O)cc1)C(N)=O` (H-YGGFL[Gly(decyl)]-NH2), the half-life in data set [1] worked out at 16.4 min.
With `CC(C)C[C@H](NC(=O)[C@H](Cc1ccccc1)NC(=O)CNC(=O)CNC(=O)[C@@H](N)Cc1ccc(O)cc1)C(=O)O` [ENKEPHALIN], the Papp in data set [3] worked out at 0.31 ×10⁻⁶ cm/s.
For the compound `CCCCCC[C@H](NC(C)=O)C(=O)N[C@@H](Cc1ccc(O)cc1)C(=O)NCC(=O)NCC(=O)N[C@@H](Cc1ccccc1)C(=O)N[C@@H](CC(C)C)C(N)=O` (Ac-[Aoc(2)]YGGFL-NH2), the half-life in data set [1] was 83 min. In addition, the Papp in data set [3] was 1.06 ×10⁻⁶ cm/s.
With `CCCCCC[C@H](NC(=O)[C@H](CC(C)C)NC(=O)[C@H](Cc1ccccc1)NC(=O)CNC(=O)CNC(=O)[C@H](Cc1ccc(O)cc1)NC(C)=O)C(N)=O` (Ac-YGGFL[Aoc(2)]-NH2), the half-life in data set [1] is 13.8 min. Besides, in data set [3], the Papp came to 0.763 ×10⁻⁶ cm/s.
On to `CCCCCC[C@H](NC(=O)[C@H](CC(C)C)NC(=O)[C@H](Cc1ccccc1)NC(=O)CNC(=O)CNC(=O)[C@@H](N)Cc1ccc(O)cc1)C(N)=O` (H-YGGFL[Aoc(2)]-NH2), for which the half-life in data set [1] worked out at 5.4 min. Besides, the Papp in data set [3] came to 0.00477 ×10⁻⁶ cm/s.
